The text below walks through data of paper PMC3742633 (Molecular cancer therapeutics, 2013).

The subject of assay [1] is HCC-2998. Briefly: NCI 60 cell line screen, Sulforhodamine B Assay. The class given is cell-based. As to conditions: Homo sapiens, HCC 2998, 48 h. The essentials:
(§1)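 Run through the NCI-60 screening service: human cancer cell lines exposed to test compound for 48 h. Growth read as cellular protein content by sulforhodamine B staining, and GI50 derived from this.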

In assay [2] the test system is A549/ATCC. Briefly: NCI 60 cell line screen, Sulforhodamine B Assay. The class given is cell-based. As to conditions: Homo sapiens, A549, 48 h. A digest of the protocol:
as §1

Assay [3] relates to NCI/ADR-RES. Kind of assay: NCI 60 cell line screen, Sulforhodamine B Assay. Particulars: Homo sapiens, 48 h. It counts as cell-based. A digest of the protocol:
as §1

Assay [4] relates to Jurkat and H522 cells. Briefly: Intracellular ATP bioluminescence assay. The class given is cell-based, human. The essentials: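 After plating at 1×10^5 cells/well (24 h, 37°C, 5% CO2) and 3 h test compound exposure, adherent cells were washed with cold PBS, lysed in passive lysis buffer and scraped. One freeze (−80°C)/thaw (37°C) cycle, cleared at 4°C. ATP read by firefly luciferase/D-luciferin luminescence at 560 nm against an ATP standard curve, as nmol/mg BCA protein.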

In assay [5] the test system is MDA-MB-435. Kind of assay: NCI 60 cell line screen, Sulforhodamine B Assay. The class given is cell-based. Particulars: Homo sapiens, MDA-MB-435, 48 h. The essentials:
as §1

Assay [6] concerns SK-MEL-5. Briefly: NCI 60 cell line screen, Sulforhodamine B Assay. As to conditions: Homo sapiens, SK-MEL-5, 48 h. It counts as cell-based. A digest of the protocol: (§2)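 Run through the National Cancer Institute 60 cell line screening service on its panel of 59 human cancer lines in vitro. Cytostatic/toxic effect was read as cellular protein content (sulforhodamine B) over 48 h.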

The subject of assay [7] is MDA-MB-231/ATCC. Kind of assay: NCI 60 cell line screen, Sulforhodamine B Assay. The class given is cell-based. As to conditions: Homo sapiens, MDA-MB-231, 48 h. A digest of the protocol:
as §1

Assay [8] deals with SN12C. Kind of assay: NCI 60 cell line screen, Sulforhodamine B Assay. Particulars: Homo sapiens, 48 h. The class given is cell-based. The essentials: as §2
The subject of assay [9] is SK-MEL-2. Kind of assay: NCI 60 cell line screen, Sulforhodamine B Assay. It counts as cell-based. Particulars: Homo sapiens, SK-MEL-2, 48 h. The essentials: as §1

What is called GI50 is the concentration giving 50% growth inhibition. For the compound `O=C(C=Cc1ccc2ccccc2n1)c1ccncc1` [PFK15, 1-(4-pyridinyl)-3-(2-quinolinyl)-2-propen-1-one], the 50% growth inhibitory concentration (GI50) in assay [1] is 1910 nM; in assay [2] it was 5.37 µM; in assay [3] it was 3.89 µM; in assay [5] it was 3.24 µM; in [6], 3.47 µM; in assay [7] it was 2040 nM. Further, the GI50 in assay [8] worked out at 1860 nM; in assay [9], 6.46 µM. For the same compound, the “PFK15-mediated ATP depletion [% control]” value was found to be 45.62 ± 1.72% in assay [4] (5 mM glucose + 1 mM pyruvate, p value = 0.0017) and 5.29 ± 0.85% in assay [4] (5 mM glucose alone). The “reversal of ATP depletion by glutamine” value in assay [4] (addition of 4 mM glutamine, data not shown) was “could not be significantly reversed”. The “reversal of ATP depletion by lactate” value in [4] (addition of 10 mM lactate, data not shown) was “could not be significantly reversed”. The “effect on intracellular ATP” value in [4] (three hours exposure, Jurkat and H522) is recorded as “reduced”.
